Where a name gives a salt, the structure may show the parent alone. Where only a bound is given, the exact number is not on record here.

Experimental findings from ChEMBL document CHEMBL2057078, “Synthesis and in vitro antiproliferative activity of new 11-aminoalkylamino-substituted 5H- and 6H-indolo[2,3-b]quinolines; structure-activity relationships of neocryptolepines and 6-methyl congeners” (Bioorg Med Chem, 2012) are described below.

In assay [1] the test system is A549. Nature of the assay: Antiproliferative activity against human A549 cells after 72 hrs by SRB assay. It is filed as functional, cell-based. Conditions: A549, 72 h. Summed up: (§1)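 Cells grown in RPMI 1640+OptiMEM (50:50) with 2 mM L-glutamine and 5% FBS at 37 °C, 5% CO2. Plated at 1 × 10⁴ cells/well 24 h before treatment, then exposed 72 h to 0.001–10 µg/mL compound (from 1 mg/mL stock in DMSO/medium). TCA-fixed, stained with 0.4% SRB in 1% acetic acid, dye extracted with 10 mM Tris, read at 540 nm. IC50 vs untreated control; triplicates, 3–5 experiments.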

For another assay, the system named is MV4-11. Briefly: Antiproliferative activity against human MV4-11 cells after 72 hrs by MTT assay. It is filed as functional, cell-based. The settings on record: MV4-11, 72 h. The method in brief: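 Leukemia cells cultured in RPMI 1640 at 37 °C, 5% CO2. Plated at 1 × 10⁴ cells/well 24 h ahead, then 72 h with compound at 0.001–10 µg/mL. MTT (stock 5 mg/mL) added, formazan dissolved with a DMF/SDS lysing mixture for 24 h, OD read at 570 nm. IC50 vs untreated control; triplicates, 3–5 repeats.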

Assay [2] relates to BALB/3T3. Nature of the assay: Antiproliferative activity against mouse BALB/3T3 cells after 72 hrs by SRB assay. In kind it is cell-based. Conditions: BALB/3T3, 72 h. The method in brief:
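Mouse fibroblasts kept in Dulbecco's medium with 2 mM L-glutamine, 1.0 mM sodium pyruvate and 10% FBS at 37 °C, 5% CO2. Seeded at 1 × 10⁴ cells/well a day before dosing, then 72 h exposure to 0.001–10 µg/mL. SRB staining after TCA fixation, Tris extraction, OD 540 nm. IC50 relative to untreated cells; triplicate wells, 3–5 independent runs.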
(In general: The SRB assay estimates cell density from bound dye.)

The subject of another assay is HCT-116. Briefly: Antiproliferative activity against human HCT116 cells after 72 hrs by SRB assay. It is filed as functional, cell-based. Conditions: HCT-116, 72 h. The method in brief: as §1
Assay [3] relates to BALB/3T3. Briefly: Selectivity ratio of IC50 for mouse BALB/3T3 cells to IC50 for human A549 cells.
Another assay has as its system Nucleic Acid. Briefly: Binding affinity to salmon fish sperm DNA assessed as hypochromic effect by UV-Vis absorption spectroscopic analysis at pH 7. It is filed as nucleic-acid assay. The settings on record: Salmonidae. The method in brief:
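UV–vis absorption titration in pH 7.0 phosphate buffer with 2.5% DMSO at 20 °C, 1 cm quartz cuvette. Compound held at 50 µmol/L with DNA added from 0 to 1.0 µmol/L. Binding assessed from absorbance change using a 1/ΔA versus 1/[DNA] plot.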

Assay [4] relates to BALB/3T3. Nature of the assay: Selectivity ratio of IC50 for mouse BALB/3T3 cells to IC50 for human HCT116 cells.
For assay [5], the system named is A549. Nature of the assay: Selectivity ratio of IC50 for human A549 cells to IC50 for human HCT116 cells. In kind it is functional.

With `COc1cccc2c1C(=O)c1c(O)c3c(c(O)c1C2=O)C[C@@](O)(C(=O)CO)C[C@@H]3O[C@H]1C[C@H](N)[C@H](O)[C@H](C)O1` [DOXORUBICIN HYDROCHLORIDE], the IC50 (in general, the concentration that inhibits the measured activity by half) in the assay with A549 [1] is 329 nM; in the assay with MV4-11 it was 6 nM; in the assay with BALB/3T3 [2], 1080 nM; with HCT-116, 390 nM.

Turning to `Cn1c2nc3ccccc3c-2c(Cl)c2cc(Br)ccc21`, the IC50 with MV4-11 was determined as 810 nM.

As to `Cn1c2nc3ccccc3c-2c(NCCCO)c2cc(Cl)ccc21`, the half-inhibitory concentration (IC50) in the assay on MV4-11 was 530 nM.

`CCN(CC)CCCC(C)Nc1c2cc(Cl)ccc2nc2c1c1ccccc1n2C` (configuration not stated) returned a half-inhibitory concentration (IC50) with MV4-11 of 5250 nM.

As to `Cn1c2nc3ccccc3c-2c(NCCCO)c2ccccc21`, the half-inhibitory concentration (IC50) with A549 [1] was determined as 973 nM; in the assay on MV4-11 it was 170 nM; with BALB/3T3 [2], 635 nM; in the assay on HCT-116, 714 nM.

In turn, `CN1CCCN(Cc2c3c4ccccc4nc-3n(C)c3ccc(Cl)cc23)CC1` registered an IC50 in the assay on MV4-11 of 3440 nM.

As to `Cn1c2nc3ccccc3c-2c(NCCCCN)c2cc(Cl)ccc21`, the IC50 in the assay with MV4-11 came out at 680 nM.

Turning to `COc1ccc2c(c1)c(NCCCCN)c1c3ccccc3nc-1n2C`, the IC50 in the assay on A549 [1] was found to be 674 nM; in the assay on MV4-11, 132 nM; in the assay with BALB/3T3 [2] it was 1620 nM; in the assay on HCT-116 it was 657 nM.

For `CCN(CC)CCCC(C)Nc1c2c3ccccc3nc-2n(C)c2ccc(Cl)cc12` (configuration not stated), the IC50 in the assay with MV4-11 amounted to 780 nM.

As for `Cn1c2nc3ccccc3c-2c(N2CCOCC2)c2ccccc21`, the IC50 in the assay on A549 [1] is 1510 nM; in the assay on MV4-11, 164 nM; in the assay with BALB/3T3 [2], 1610 nM; in the assay on HCT-116 it was 1800 nM.

In the assay on MV4-11, `Cn1c2ccccc2c2c(NCCc3c[nH]c4ccccc34)c3cc(Cl)ccc3nc21` gave a concentration for half-maximal inhibition (IC50) of 18800 nM.

`Cn1c2nc3ccccc3c-2c(NCCc2c[nH]c3ccccc23)c2ccccc21` gave an IC50 in the assay with MV4-11 of 871 nM.

As to `CN(C)CCCNCc1c2c3ccccc3nc-2n(C)c2ccc(Cl)cc12`, the IC50 in the assay with MV4-11 was 3460 nM.

`CN1CCCN(c2c3c4ccccc4nc-3n(C)c3ccccc23)CC1` registered a 50% inhibitory concentration (IC50) in the assay with MV4-11 of 7170 nM.

Take `CCN(CC)CCCC(C)Nc1c2c3ccccc3nc-2n(C)c2ccccc12` (configuration not stated): the IC50 in the assay with MV4-11 was determined as 721 nM.

With `CN1CCCN(c2c3c4ccccc4nc-3n(C)c3ccc(Br)cc23)CC1`, the IC50 with A549 [1] was 4540 nM; with MV4-11, 737 nM; with BALB/3T3 [2], 7600 nM; with HCT-116, 1160 nM.

Regarding `Cn1c2nc3ccccc3c-2c(NCCCN)c2cc(Br)ccc21`, the IC50 with A549 [1] turned out to be 543 nM; in the assay with MV4-11, 12 nM; in the assay with BALB/3T3 [2], 869 nM; with HCT-116, 274 nM. Also, the “Ratio IC50” value with BALB/3T3 [3] and in the assay on BALB/3T3 [4] was 3 each time. In addition, in the assay on Nucleic Acid, the K was 2.93 ×10⁵ L/mol.

For `CN1CCCN(c2c3c4ccccc4nc-3n(C)c3ccc(Cl)cc23)CC1`, the IC50 was 7390 nM with A549 [1], 106 nM in the assay with MV4-11, 6410 nM with BALB/3T3 [2] and 1750 nM in the assay on HCT-116. For the same compound, the “Ratio IC50” value in the assay with A549 [5] and in the assay on BALB/3T3 [4] was 4 each time.

With `CCN(CC)CCCC(C)Nc1c2c3ccccc3nc-2n(C)c2ccc(Br)cc12` (configuration not stated), in the assay on MV4-11, the 50% inhibitory concentration (IC50) turned out to be 578 nM.

Turning to `Cn1c2ccccc2c2c(NCCCN)c3cc(Cl)ccc3nc21`, the IC50 in the assay on A549 [1] was determined as 7380 nM; in the assay on MV4-11, 800 nM; in the assay on BALB/3T3 [2] it was 9800 nM; in the assay with HCT-116, 4490 nM. Moreover, the K in the assay with Nucleic Acid was determined as 3.28 ×10⁵ L/mol.

For `Cn1c2nc3ccccc3c-2c(NCCCCN)c2cc(F)ccc21`, the IC50 with A549 [1] was determined as 785 nM; in the assay on MV4-11 it was 95 nM; in the assay on BALB/3T3 [2], 853 nM; in the assay with HCT-116, 178 nM. Further, the “Ratio IC50” value with A549 [5] and in the assay with BALB/3T3 [4] was 4 throughout.

`Cn1c2nc3ccccc3c-2c(NCCCCN)c2ccccc21`: the IC50 in the assay on A549 [1] stood at 911 nM; in the assay with MV4-11, 100 nM; in the assay with BALB/3T3 [2] it was 936 nM; with HCT-116, 669 nM.

Regarding `Cn1c2nc3ccccc3c-2c(NCCCCN)c2cc(Br)ccc21`, the IC50 in the assay on A549 [1] came out at 579 nM; with MV4-11, 91 nM; in the assay with BALB/3T3 [2] it was 742 nM; in the assay on HCT-116, 209 nM. Moreover, the “Ratio IC50” value with BALB/3T3 [3] and in the assay on BALB/3T3 [4] was 3 throughout.

For `COc1ccc2c(c1)c(NCCCO)c1c3ccccc3nc-1n2C`, the IC50 in the assay with A549 [1] came out at 1010 nM; in the assay with MV4-11, 135 nM; in the assay on BALB/3T3 [2] it was 807 nM; in the assay with HCT-116 it was 278 nM. In addition, the “Ratio IC50” value in the assay on A549 [5] and in the assay with BALB/3T3 [4] was 4 each time.

`COc1ccc2c(c1)c(Cl)c1c3ccccc3nc-1n2C` had an IC50 with MV4-11 of 1210 nM.

In turn, `CN(C)CCNc1c2cc(Cl)ccc2nc2c1c1ccccc1n2C` displayed an IC50 with MV4-11 of 2830 nM.

On to `Cn1c2nc3ccccc3c-2c(NCCCN)c2ccccc21`, for which the IC50 is 205 nM in the assay on A549 [1], 66 nM with MV4-11, 884 nM in the assay on BALB/3T3 [2] and 302 nM in the assay on HCT-116. In addition, the “Ratio IC50” value with BALB/3T3 [3] and in the assay with BALB/3T3 [4] was 3 in each case.

`Cn1c2ccccc2c2c(N3CCOCC3)c3cc(Cl)ccc3nc21` gave an IC50 in the assay on MV4-11 of over 25000 nM.

Regarding `CN1CCCN(c2c3cc(Cl)ccc3nc3c2c2ccccc2n3C)CC1`, the IC50 is 11200 nM in the assay with A549 [1], 773 nM with MV4-11, over 25000 nM in the assay with BALB/3T3 [2] and 8000 nM in the assay on HCT-116.

Take `Cn1c2ccccc2c2c(NCCCO)c3cc(Cl)ccc3nc21`: in the assay on MV4-11, the 50% inhibitory concentration (IC50) worked out at 6210 nM.

Take `Cn1c2nc3ccccc3c-2c(NCCCN)c2cc(Cl)ccc21`: the 50% inhibitory concentration (IC50) came to 761 nM with A549 [1], 68 nM with MV4-11, 401 nM in the assay with BALB/3T3 [2] and 195 nM in the assay on HCT-116. Further, the “Ratio IC50” value with A549 [5] and in the assay on BALB/3T3 [4] was 4 throughout.

`Cn1c2nc3ccccc3c-2c(NCCc2c[nH]c3ccccc23)c2cc(Cl)ccc21` yielded a 50% inhibitory concentration (IC50) with MV4-11 of 447 nM.

On to `Cn1c2ccccc2c2c(NCCN)c3cc(Cl)ccc3nc21`, for which the half-maximal inhibitory concentration (IC50) turned out to be 8280 nM in the assay on A549 [1], 456 nM in the assay on MV4-11, 10400 nM with BALB/3T3 [2] and 6990 nM with HCT-116.

In the case of `Cn1c2ccccc2c2c(NCCCCN)c3cc(Cl)ccc3nc21`, the IC50 in the assay on A549 [1] is 6090 nM; with MV4-11, 669 nM; in the assay on BALB/3T3 [2] it was 9010 nM; in the assay on HCT-116, 5500 nM.

Take `Cn1c2nc3ccccc3c-2c(Cl)c2ccccc21` [11-CHLORONEOCRYPTOLEPINE]: in the assay on MV4-11, the IC50 was 1310 nM.

For the compound `Cn1c2nc3ccccc3c-2c(NCCCO)c2cc(Br)ccc21`, the IC50 in the assay on A549 [1] was found to be 1590 nM; with MV4-11, 703 nM; in the assay on BALB/3T3 [2], 1200 nM; in the assay with HCT-116 it was 989 nM.

For `COc1ccc2c(c1)c(NCCCN)c1c3ccccc3nc-1n2C`, the IC50 was found to be 407 nM with A549 [1], 102 nM in the assay with MV4-11, 978 nM in the assay on BALB/3T3 [2] and 155 nM in the assay on HCT-116. Further, the “Ratio IC50” value with BALB/3T3 [3] and in the assay on BALB/3T3 [4] was 3 throughout.
